Experimental data of several laboratories.
Protocols differ between the studies behind these lines.
RPS6KA2: Ribosomal protein S6 kinase alpha-2 (RPS6KA2, Homo sapiens, UniProt Q15349)
RPS6KA2 C-terminal kinase domain: Ribosomal protein S6 kinase alpha-2, C-terminal kinase domain (RPS6KA2, Homo sapiens, UniProt Q15349)
RPS6KA2 N-terminal kinase domain: Ribosomal protein S6 kinase alpha-2, N-terminal kinase domain (RPS6KA2, Homo sapiens, UniProt Q15349)

| SMILES | target | assay | conditions | quantity | result |
| --- | --- | --- | --- | --- | --- |
| COc1cc2ncnc(Nc3ccc(Oc4ccccc4)c(C)c3C)c2cc1OC | RPS6KA2 | enzyme activity, inhibitor | 1 µM | inhibition | 2% |
| CNC(=O)Nc1ccc2c(c1)[C@@]1(CC2)OC(=O)N(CC(=O)N(Cc2ccc(F)cc2)[C@@H](C)C(F)(F)F)C1=O | RPS6KA2 C-terminal kinase domain | cell-free assay, competition with immobilised ligand | 1 µM | remaining binding | 100% |
| CCOc1cc(-c2nncn2C)ccc1Nc1ncc2cc(C)nc(NCC(C)(C)C)c2n1 | RPS6KA2 | enzyme activity, inhibitor, FRET | 1 µM | inhibition | < 15% |
| c1cnn2ncc(-c3ccnc(N4CCC45COC5)n3)c2c1 | RPS6KA2 N-terminal kinase domain | binding, competition with immobilised ligand | 1 µM | remaining binding | 95% |
| Cc1cc(NC(=O)c2cccc3cc(-c4cccc5[nH]nc(N)c45)ccc23)ccc1F | RPS6KA2 | enzyme activity, inhibitor | 0.1 µM | activity vs control | 95% |
| Cn1cc(Cl)c2c(Oc3c(F)cc(Nc4cc(Cl)nc(N)n4)cc3F)ccnc21 | RPS6KA2 N-terminal kinase domain | cell-free assay, competition with immobilised ligand | 0.1 µM | remaining binding | 95% |
| CN(C)c1ncc(F)c(-c2cnn3ncccc23)n1 | RPS6KA2 C-terminal kinase domain | binding, competition with immobilised ligand | 1 µM | remaining binding | 97% |
| Cc1ccc(Nc2nccc(N(C)c3ccc4c(C)n(C)nc4c3)n2)cc1S(N)(=O)=O | RPS6KA2 | enzyme activity, inhibitor | 10 µM | inhibition | 64% |
| N[C@H]1CCN(c2nccc(-c3cnn4ncccc34)n2)C1 | RPS6KA2 C-terminal kinase domain | binding, competition with immobilised ligand | 1 µM | remaining binding | 91% |
| O=C(NC[C@@H]1[C@H]2CN(C(=O)OCc3cc(C(F)(F)F)cc(C(F)(F)F)c3)C[C@@H]12)c1ccc2[nH]nnc2c1 | RPS6KA2 C-terminal kinase domain | cell-free assay, competition with immobilised ligand | 1 µM | remaining binding | 84% |
| Cc1ccc(C(=O)Nc2ccc(CN3CCN(C)CC3)c(C(F)(F)F)c2)cc1C#Cc1cnc2cccnn12 | RPS6KA2 | enzyme activity, inhibitor | 23.5 nM | remaining activity | 100% |
| C[C@H]1CCN(c2nccc(-c3cnn4ncccc34)n2)C1 | RPS6KA2 C-terminal kinase domain | binding, competition with immobilised ligand | 1 µM | remaining binding | 100% |
| O=c1nc(-c2ccccn2)sc2ccccc12 | RPS6KA2 N-terminal kinase domain | binding, competition with immobilised ligand | 1 µM | remaining binding | 100% |
| CC(C)(C)c1nc(-c2cccc(NS(=O)(=O)c3c(F)cccc3F)c2F)c(-c2ccnc(N)n2)s1 | RPS6KA2 | enzyme activity, inhibitor, radiometric | 1 µM | remaining activity | 81% |
| CCS(=O)(=O)c1cc2cc(C[C@](O)(CC(C)(C)c3ccc(F)cc3C(N)=O)C(F)(F)F)[nH]c2cn1 | RPS6KA2 N-terminal kinase domain | cell-free assay, competition with immobilised ligand | 1 µM | remaining binding | 100% |
| Cc1ccc(NC(=O)c2ccc(C)c(C(F)(F)F)c2)cc1C#Cc1nn(C2CCC(O)CC2)c2ncnc(N)c12 (stereo not shown) | RPS6KA2 | cell-free assay | 10 µM | remaining signal | 38% |
| Nc1ncnc2occ(-c3ccc(NC(=O)Nc4cc(C(F)(F)F)ccc4F)cc3)c12 | RPS6KA2 C-terminal kinase domain | cell-free assay, inhibitor | 20 µM | remaining signal | 2.3% |
| COc1ccnn2ncc(-c3ccnc(N(C)C)n3)c12 | RPS6KA2 N-terminal kinase domain | binding, competition with immobilised ligand | 1 µM | remaining binding | 74% |
| O=C(NCCCC1CCCCC1)c1ccc(CNC(=O)c2cnn(-c3ccccc3)c2C(F)(F)F)cc1 | RPS6KA2 C-terminal kinase domain | cell-free assay, competition with immobilised ligand | 0.1 µM | remaining binding | 96% |
| CC1CCCN1c1nccc(-c2cnn3ncccc23)n1 (stereo not shown) | RPS6KA2 C-terminal kinase domain | binding, competition with immobilised ligand | 1 µM | remaining binding | 100% |
| CNC(=O)c1ccc(Nc2ncc(C(F)(F)F)c(NCc3nccnc3N(C)S(C)(=O)=O)n2)cc1 | RPS6KA2 C-terminal kinase domain | cell-free assay, competition with immobilised ligand | 0.1 µM | remaining binding | 61% |
| CN(C)c1nccc(-c2cnn3ncccc23)n1 | RPS6KA2 C-terminal kinase domain | binding, competition with immobilised ligand | 1 µM | remaining binding | 100% |
| CNCc1ccc(-c2cc(-c3nc(-c4ccc(S(=O)(=O)C(C)C)cc4)cnc3N)on2)cc1 | RPS6KA2 | enzyme activity, inhibitor | 0.4 µM | inhibition | 17% |
| FC(F)(F)c1ccc2c(c1)nc(-c1cccnc1)n2C1CC1 | RPS6KA2 N-terminal kinase domain | cell-free assay, competition with immobilised ligand | 1 µM | remaining binding | 100% |
| Cc1ccc(C(=O)NCc2ccsc2)cc1C#Cc1cn(C(C)C)c2ncnc(N)c12 | RPS6KA2 | enzyme activity, inhibitor | 1 µM | activity vs control | 85% |
